Series [1] deals with RAW264.7. Description: Inhibition of LPS-induced nitric oxide production in mouse RAW264.7 cells after 24 hrs by Griess reaction based spectrophotometry. Particulars: RAW264.7, 24 h. In kind it is functional, cell-based. The method, boiled down: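 Cells plated at 1 × 10⁵ cells/well and stimulated with LPS, with or without compound, for 24 h at 37 °C. Nitrite was read at 550 nm against a sodium nitrite standard curve. Triplicate wells; mean SD of three independent experiments.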

Series [2] relates to RAW264.7. Description: Cytotoxicity against mouse RAW264.7 cells at 100 uM after 24 hrs by MTT assay. In kind it is cell-based. Particulars: raw264.7, 24 h.

Molecules are shown by their SMILES. pIC50: −log10 of the molar value.

In the series on RAW264.7 [1], `Oc1ccc(CC[C@H](O)C[C@H](O)CCc2ccc(O)c(O)c2)cc1` (relative stereo) gave a pIC50 of 5.50. In addition, the Activity result in the series on RAW264.7 [2] is listed as “Toxic”.
Turning to `C[C@]12CCC(=O)C=C1CC[C@@H]1[C@@H]2[C@@H](O)C[C@@]2(C)[C@H]1CC[C@]2(O)C(=O)CO` [HYDROCORTISONE], in the series with RAW264.7 [2], the Activity result was “Non-toxic”.
In the series on RAW264.7 [1], `CC(=O)O[C@H](CCc1ccc(O)cc1)C[C@H](O)CCc1ccc(O)cc1` showed a pIC50 of 4.49. For the same compound, the Activity result in the series on RAW264.7 [2] is given as “Non-toxic”.
In the series on RAW264.7 [1], `Oc1ccc(CC[C@@H](O)C[C@H](O)CCc2ccc(O)cc2)cc1` [(+)-HANNOKINOL] showed a pIC50 below 4.00. The Activity entry in the series with RAW264.7 [2] is given as “Non-toxic”.
In the case of `COc1cc(CCC(=O)C[C@@H](O)CCc2ccc(O)cc2)ccc1O`, the pIC50 in the series on RAW264.7 [1] was 4.43. In addition, the Activity entry in the series with RAW264.7 [2] is listed as “Non-toxic”.
On to `CC(=O)O[C@H](CCc1ccc(O)c(O)c1)C[C@@H](CCc1ccc(O)c(O)c1)OC(C)=O`, for which the negative-log IC50 (pIC50) in the series with RAW264.7 [1] was 5.10. For the same compound, the Activity result in the series with RAW264.7 [2] was “Toxic”.
On to `O=C(CCc1ccc(O)cc1)C[C@@H](O)CCc1ccc(O)c(O)c1`, for which the pIC50 with RAW264.7 [1] was 4.08. The Activity result in the series with RAW264.7 [2] was “Non-toxic”.
The corresponding values for `CC(=O)O[C@H](CCc1ccc(O)c(O)c1)C[C@H](O)CCc1ccc(O)cc1` are 5.02 and “Toxic”.
The corresponding values for `COc1cc(CC[C@@H](O)C[C@H](O)CCc2ccc(O)c(O)c2)ccc1O` are 4.59 and “Non-toxic”.
The corresponding values for `O=C(CCc1ccc(O)cc1)C[C@@H](O)CCc1ccccc1` are 4.12 and “Non-toxic”.
The compound `CC(=O)O[C@@H](CCc1ccc(O)c(O)c1)C[C@@H](O)CCc1ccc(O)cc1` gave a negative-log IC50 (pIC50) in the series with RAW264.7 [1] of 5.02. The Activity entry in the series with RAW264.7 [2] was “Toxic”.
On the same counts, the results for `Oc1ccc(CC[C@@H](O)C[C@@H](O)CCc2ccc(O)cc2)cc1` are below 4.00 and “Non-toxic”.
In the series with RAW264.7 [1], `COc1cc(CC[C@@H](O)C[C@@H](O)CCc2ccc(O)cc2)ccc1O` (relative stereo) had a negative logarithm of the IC50 (pIC50) of 5.55. For the same compound, the Activity entry in the series on RAW264.7 [2] is “Non-toxic”.
`COc1ccc2c(c1)c(CC(=O)O)c(C)n2C(=O)c1ccc(Cl)cc1` [INDOMETHACIN]: in the series with RAW264.7 [2], the Activity entry is listed as “Non-toxic”.
On to `COc1cc(CCC(=O)C[C@@H](O)CCc2ccc(O)c(O)c2)ccc1O`, for which, in the series with RAW264.7 [1], the pIC50 was 5.03. For the same compound, the Activity result in the series with RAW264.7 [2] was “Toxic”.
The corresponding values for `COc1cc(CC[C@@H](O)C[C@@H](O)CCc2ccc(O)cc2)cc(O)c1O` (relative stereo) are 5.62 and “Toxic”.
Consider `CC(=O)O[C@H](CCc1ccc(O)c(O)c1)C[C@H](O)CCc1ccc(O)c(O)c1`, for which the pIC50 with RAW264.7 [1] is 4.45. For the same compound, the Activity result in the series with RAW264.7 [2] is on record as “Toxic”.
In the case of `CC(=O)O[C@H](CCc1ccc(O)cc1)C[C@@H](CCc1ccc(O)c(O)c1)OC(C)=O`, the negative logarithm of the IC50 (pIC50) in the series on RAW264.7 [1] is 4.97. Moreover, the Activity result in the series on RAW264.7 [2] is on record as “Non-toxic”.
The corresponding values for `Oc1ccc(CC[C@@H](O)C[C@H](O)CCc2ccc(O)c(O)c2)cc1` are 4.94 and “Non-toxic”.
